In article PMC8360206 (Cancer, 2021):
Read-outs that look alike come from different tables or passages of the source.

Tests used:
patients with R/R AML = details: OTX015 monotherapy ref 10; cited from earlier work
[1] = test system: patients with relapsed/refractory solid tumors; details: cited from earlier work
[2] = Plasma mivebresib pharmacokinetics; format: in vivo, human
[3] = test system: patients with relapsed/refractory AML; assay: Safety: treatment‐emergent adverse events and DLTs; format: in vivo, human
In short: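 3 + 3 dose escalation, daily dosing in 28-day cycles. Monotherapy was 1.5, 2.0 or 2.5 mg. TEAEs (first dose to 30 days post-discontinuation) were graded by NCI CTCAE v4.03 in all patients given ≥1 dose.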

[4] = test system: DCXR, HEXIM1, CD93, MYC, BCL2, PUMA, BIM gene expression in peripheral blood; format: in vivo, human; details: for pharmacodynamic effects (gene modulation) vs dose and drug exposure: peripheral blood, correlation with Cmax, P < .05
In short: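 Whole blood was drawn before and 6 h after the C1D1 monotherapy dose. RNA from it underwent whole-transcriptome sequencing, and marker expression was given as percent change from baseline. Linear regression related C1D1 plasma Cmax to biomarker change.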

[5] = test system: relapsed/refractory acute myeloid leukemia; assay: Clinical activity: IWG response, bone marrow blast change, PFS, OS; format: in vivo, human
In short: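 Adults (≥18 y) with relapsed/refractory AML got the test compound daily in 28-day cycles at 1.5, 2.0 or 2.5 mg as monotherapy. Response followed revised IWG AML criteria, comparing baseline bone marrow with at least 1 on-treatment marrow sample. Marrow was sampled at screening, C2D1 and as clinically indicated. Patients without a postbaseline sample were not evaluable. PFS and OS were summarised descriptively.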

[6] = MIV‐mono n = 19, started MIV‐Ven n = 25
[7] = started arms (mono n = 19, combination n = 25)
[8] = PB, 6 hours after MIV‐mono administration, P < .001

Compound: Cc1sc2c(c1C)C(c1ccc(Cl)cc1)=N[C@@H](CC(=O)Nc1ccc(O)cc1)c1nnc(C)n1-2 [OTX015]
- rate of diarrhea (patients with R/R AML): 34%
- rate of nausea (patients with R/R AML): 22%
- rate of vomiting (patients with R/R AML): 7%

Compound: CCS(=O)(=O)Nc1ccc(Oc2ccc(F)cc2F)c(-c2cn(C)c(=O)c3[nH]ccc23)c1 [mivebresib]
- solid tumor recommended phase 2 dose [1]: 1.5 mg daily
- steady‐state accumulation ratio ([2]; AUC0‐24 on C1D8 versus C1D1, daily dosing): approximately 2 fold
- dose proportionality of PK ([2]; dose‐normalized C1D8 Cmax and AUC24 over the studied dosing range): approximately dose proportional
- half-life ([2]; human, plasma, oral): 16.4 h
- effect of venetoclax coadministration on mivebresib PK ([2]; monotherapy vs combination cohorts): no effect
- anemia, grade ≥3 mivebresib‐related TEAE ([3]; MIV‐mono n = 19): 26%
- decreased appetite, TEAE frequency ([3]; MIV‐mono n = 19): 58%
- decreased appetite, grade ≥3 ([3]; MIV‐mono n = 19): 11%
- diarrhea, grade ≥3 ([3]; MIV‐mono n = 19): no grade ≥3
- fatigue, TEAE frequency ([3]; MIV‐mono n = 19): 68%
- fatigue, grade ≥3 ([3]; MIV‐mono n = 19): 21%
- nausea, grade ≥3 ([3]; MIV‐mono n = 19): 5%
- pneumonia, serious TEAE ([3]; MIV‐mono n = 19): 16%
- AML progression (AML), serious TEAE [3, 6]: 16%
- decreased appetite, mivebresib‐related TEAE [3, 6]: 42%
- diarrhea, mivebresib‐related TEAE [3, 6]: 42%
- dysgeusia, mivebresib‐related TEAE [3, 6]: 74%
- febrile neutropenia, serious TEAE [3, 6]: 16%
- grade ≥3 mivebresib‐related TEAEs, patients [3, 6]: 68%
- serious adverse events (serious TEAEs regardless of relatedness), patients [3, 6]: 74%
- thrombocytopenia, grade ≥3 mivebresib‐related TEAE [3, 6]: 32%
- dose‐limiting toxicities (DLTs) ([3]; first 4 weeks, all dose levels): No DLTs occurred
- ALT increased, AE related to mivebresib [3, 7]: 1 (5) No. of Patients (%)
- AST increased, AE related to mivebresib [3, 7]: 0 (0) No. of Patients (%)
- Anemia, AE related to mivebresib [3, 7]: 7 (37) No. of Patients (%)
- Anemia, TEAE [3, 7]: 13 (68) No. of Patients (%)
- Any TEAEs [3, 7]: 19 (100) No. of Patients (%)
- Cough, TEAE [3, 7]: 6 (32) No. of Patients (%)
- Decreased appetite, AE related to mivebresib [3, 7]: 8 (42) No. of Patients (%)
- Decreased appetite, TEAE [3, 7]: 11 (58) No. of Patients (%)
- Diarrhea, AE related to mivebresib [3, 7]: 8 (42) No. of Patients (%)
- Diarrhea, TEAE [3, 7]: 9 (47) No. of Patients (%)
- Dry mouth, AE related to mivebresib [3, 7]: 2 (11) No. of Patients (%)
- Dysgeusia, AE related to mivebresib [3, 7]: 14 (74) No. of Patients (%)
- Dysgeusia, TEAE [3, 7]: 15 (79) No. of Patients (%)
- Dyspnea, TEAE [3, 7]: 6 (32) No. of Patients (%)
- Epistaxis, AE related to mivebresib [3, 7]: 3 (16) No. of Patients (%)
- Epistaxis, TEAE [3, 7]: 4 (21) No. of Patients (%)
- Fatigue, AE related to mivebresib [3, 7]: 7 (37) No. of Patients (%)
- Fatigue, TEAE [3, 7]: 13 (68) No. of Patients (%)
- Febrile neutropenia, AE related to mivebresib [3, 7]: 0 (0) No. of Patients (%)
- Febrile neutropenia, TEAE [3, 7]: 7 (37) No. of Patients (%)
- Headache, AE related to mivebresib [3, 7]: 0 (0) No. of Patients (%)
- Hyperbilirubinemia, TEAE [3, 7]: 6 (32) No. of Patients (%)
- Hypokalemia, TEAE [3, 7]: 3 (16) No. of Patients (%)
- Hypomagnesemia, TEAE [3, 7]: 2 (11) No. of Patients (%)
- Muscular weakness, TEAE [3, 7]: 7 (37) No. of Patients (%)
- Nausea, AE related to mivebresib [3, 7]: 7 (37) No. of Patients (%)
- Nausea, TEAE [3, 7]: 9 (47) No. of Patients (%)
- Neutrophil count decreased, AE related to mivebresib [3, 7]: 2 (11) No. of Patients (%)
- Platelet count decreased, AE related to mivebresib [3, 7]: 2 (11) No. of Patients (%)
- Stomatitis, AE related to mivebresib [3, 7]: 1 (5) No. of Patients (%)
- Thrombocytopenia, AE related to mivebresib [3, 7]: 7 (37) No. of Patients (%)
- Thrombocytopenia, TEAE [3, 7]: 10 (53) No. of Patients (%)
- Vomiting, AE related to mivebresib [3, 7]: 5 (26) No. of Patients (%)
- Vomiting, TEAE [3, 7]: 6 (32) No. of Patients (%)
- WBC count decreased, AE related to mivebresib [3, 7]: 1 (5) No. of Patients (%)
- Weight decreased, AE related to mivebresib [3, 7]: 2 (11) No. of Patients (%)
- patients with an AE leading to discontinuation ([3]; whole study, MIV‐mono and MIV‐Ven): Seventeen
- BIM (proapoptotic gene) expression ([4]; 6 hours after MIV‐mono, P < .0005, data not shown): increased
- BCL2 (antiapoptotic gene) expression ([4]; 6 hours after MIV‐mono, P < .01, data not shown): inhibited
- PUMA (proapoptotic gene) expression ([4]; 6 hours after MIV‐mono, P < .064, data not shown): increased
- CD93 expression [4, 8]: decrease
- DCXR gene expression [4, 8]: increase
- HEXIM1 gene expression [4, 8]: increase
- MYC expression ([4]; PB, 6 hours after MIV‐mono administration, P < .083): decrease
- pharmacodynamic effects (gene modulation) vs dose and drug exposure [4]: proportional to dose and drug exposure
- pharmacodynamic effects (gene modulation) vs dose and drug exposure ([4]; listed as MIV‐mono): dose‐dependent
- response: CRi ([5]; 19 patients who received MIV‐mono): 5%
- median OS ([5]; MIV‐mono 1.5 mg): 15.7 weeks
- median PFS ([5]; MIV‐mono 1.5 mg): 7.2 weeks
- median OS ([5]; MIV‐mono 2.0 mg): 22.0 weeks
- median PFS ([5]; MIV‐mono 2.0 mg): 13.9 weeks
- median OS ([5]; MIV‐mono 2.5 mg): 12.6 weeks
- median PFS ([5]; MIV‐mono 2.5 mg): 10.6 weeks
- patients with FLT3 and NPM1 co‐occurrence who responded / had a reduction in BM blasts ([5]; MIV‐mono 3 patients, MIV‐Ven 4 patients): None
- response: CRi ([5]; MIV‐mono group): 1 patient
- patients with measurable reduction in BM blasts ([5]; assessable patients: 16 MIV‐mono, 15 only MIV‐Ven): 44%
- Best IWG response: Aplasia [5, 7]: 0 (0) No. of Patients (%)
- Best IWG response: CR [5, 7]: 0 (0) No. of Patients (%)
- Best IWG response: CRi [5, 7]: 1 (5) No. of Patients (%)
- Best IWG response: MLFS [5, 7]: 0 (0) No. of Patients (%)
- Best IWG response: PR [5, 7]: 0 (0) No. of Patients (%)
- Best IWG response: Resistant disease [5, 7]: 15 (79) No. of Patients (%)
- Best IWG response: Unknown: Not assessable or insufficient data [5, 7]: 3 (16) No. of Patients (%)
